Activity calls are given as the source filed them.
Experiments:
[1] = target: T1, Cannabinoid receptor 1 (Rattus norvegicus, UniProt P20272); assay: Displacement of [3H]CP-55,940 from CB1 receptor in rat brain membranes in absence of FAAH inhibitor PMSF by radioligand binding assay; format: cell membranes, Membrane
[2] = target: T1, Cannabinoid receptor 1; assay: Displacement of [3H]CP-55,940 from CB1 receptor in rat brain membranes in presence of FAAH inhibitor PMSF by radioligand binding assay; format: cell membranes, Membrane
[3] = target: Cannabinoid receptor 2 (Mus musculus, UniProt P47936); assay: Displacement of [3H]CP-55,940 from mouse CB2 receptor expressed in HEK293 cell membranes in absence of FAAH inhibitor PMSF by radioligand binding assay
Method in brief: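 Membranes from HEK293 cells expressing human or mouse CB2 (preparations lacking FAAH activity), competing against [3H]CP-55,940. IC50 by nonlinear regression, converted to Ki. Three independent experiments run in triplicate; Ki is the mean of the three.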

[4] = target: T1, Cannabinoid receptor 1; assay: Agonist activity at rat CB1 receptor expressed in HEK293 cells assessed as inhibition of forskolin-induced cAMP accumulation incubated for 30 mins; format: functional, cell-based; conditions: read-out: EC50
Method in brief: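 HEK293 cells stably expressing rCB1, harvested with nonenzymatic dissociation reagent, washed in HBSS, 1000–1500 cells/well. Test compound at various concentrations with forskolin (2 μM final) in stimulation buffer, 30 min at room temperature. cAMP read by TR-FRET (Eu-cAMP tracer plus ULight anti-cAMP, 60 min room temperature). Forskolin-stimulated cAMP set to 100%. EC50 from nonlinear regression; two independent experiments in triplicate.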

[5] = target: Cannabinoid receptor 1 (Rattus norvegicus) (UniProt P20272); assay: Agonist activity at rat CB1 receptor expressed in HEK293 cells assessed as inhibition of forskolin-induced cAMP accumulation incubated for 30 mins relative to 500 nM CP-55,940; format: functional, cell-based
[6] = target: T2, FAAH (fatty-acid amide hydrolase 1) (Homo sapiens, UniProt O00519); assay: Stability assessed as human FAAH-mediated compound hydrolysis by LC-MS/MS analysis; format: ADME; conditions: human FAAH (fatty-acid amide hydrolase 1), read-out: Stability
T2 sequence (O00519 whole entry): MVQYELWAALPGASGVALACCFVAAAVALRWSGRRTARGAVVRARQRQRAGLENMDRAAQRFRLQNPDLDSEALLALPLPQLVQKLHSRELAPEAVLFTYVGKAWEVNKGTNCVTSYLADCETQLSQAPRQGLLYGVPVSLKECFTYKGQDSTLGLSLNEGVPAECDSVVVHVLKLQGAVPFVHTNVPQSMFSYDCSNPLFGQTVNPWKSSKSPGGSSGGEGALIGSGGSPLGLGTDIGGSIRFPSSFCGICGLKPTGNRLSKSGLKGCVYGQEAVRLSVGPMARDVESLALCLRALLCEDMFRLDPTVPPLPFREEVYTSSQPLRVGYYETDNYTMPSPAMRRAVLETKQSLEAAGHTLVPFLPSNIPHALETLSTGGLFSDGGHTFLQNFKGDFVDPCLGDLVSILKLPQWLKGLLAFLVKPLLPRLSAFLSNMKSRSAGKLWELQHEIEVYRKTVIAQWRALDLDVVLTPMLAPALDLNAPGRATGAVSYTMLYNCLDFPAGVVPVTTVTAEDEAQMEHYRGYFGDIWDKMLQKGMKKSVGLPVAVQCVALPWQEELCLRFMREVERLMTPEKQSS
Method in brief: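 Expressed, partially purified rat or human FAAH incubated with compound, or AEA as reference substrate, for 30 min. Aliquots at time points quenched in acetonitrile to precipitate protein. Remaining compound measured by LC-MS/MS on a cyano column with 10 mM ammonium acetate pH 7.3/methanol at 0.5 mL/min.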

[7] = target: T3, Prostaglandin G/H synthase 2 (Mus musculus, UniProt Q05769); assay: Stability assessed as mouse COX2-mediated compound oxidation by measuring oxygen consumption by polarographic assay; format: ADME
T3 sequence (Q05769 whole entry): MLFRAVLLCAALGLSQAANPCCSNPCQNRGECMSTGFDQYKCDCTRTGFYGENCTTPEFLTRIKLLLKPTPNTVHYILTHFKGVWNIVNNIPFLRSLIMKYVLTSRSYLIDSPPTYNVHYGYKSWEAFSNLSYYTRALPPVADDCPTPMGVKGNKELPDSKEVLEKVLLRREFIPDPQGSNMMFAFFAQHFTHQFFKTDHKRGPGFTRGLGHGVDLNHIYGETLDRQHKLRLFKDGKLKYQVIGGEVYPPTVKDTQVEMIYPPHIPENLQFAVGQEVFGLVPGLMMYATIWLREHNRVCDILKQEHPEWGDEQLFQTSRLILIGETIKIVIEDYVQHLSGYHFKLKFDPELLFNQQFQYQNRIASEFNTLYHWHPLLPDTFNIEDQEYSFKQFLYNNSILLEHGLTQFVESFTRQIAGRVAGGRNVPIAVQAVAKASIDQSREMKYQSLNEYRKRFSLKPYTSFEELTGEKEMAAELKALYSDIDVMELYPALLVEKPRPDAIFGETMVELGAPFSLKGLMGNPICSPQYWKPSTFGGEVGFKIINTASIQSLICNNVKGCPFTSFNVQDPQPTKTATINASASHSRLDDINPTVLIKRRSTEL

[8] = tested on: Mus musculus; assay: Antiallodynic activity in CD1 mouse model of CFA-induced inflammatory pain assessed as increase in CFA-reduced mechanical paw withdrawal threshold at 5 mg/kg, ip measured up to 30 mins post injection; format: functional, organism-based
Method in brief: (§1)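 Adult male mice (39 ± 10 g), wild-type CD1 or CB1 KO on CD1 background, single housed. CFA:saline 1:1 (20 μL) injected intraplantar into right hind paw; 48 h allowed before dosing. Drug given ip in 5 mL/kg, vehicle group included. Electronic von Frey (90 g probe) after ≥30 min habituation, read in duplicate per paw, at baseline, 48 h post-CFA and 10, 30, 60, 120 min post-dose. Two-way mixed ANOVA with Bonferroni post hoc tests.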

[9] = tested on: Mus musculus; assay: Antiallodynic activity in CD1 mouse model of CFA-induced inflammatory pain assessed as increase in CFA-reduced mechanical paw withdrawal threshold at 5 mg/kg, ip measured at 120 mins post injection; format: functional, organism-based; method in brief: as §1
[10] = tested on: Mus musculus; assay: Antiallodynic activity in CB1 receptor knockout CD1 mouse model of CFA-induced inflammatory pain assessed as increase in CFA-reduced mechanical paw withdrawal threshold at 5 mg/kg, ip measured at 10 to 120 mins post injection; format: functional, organism-based; method in brief: as §1
[11] = tested on: Mus musculus; assay: Effect on mechanical paw withdrawal threshold of contralateral paw in CB1 receptor knockout CD1 mouse model of CFA-induced inflammatory pain at 5 mg/kg, ip measured at 10 to 120 mins post injection; format: ADME, organism-based; conditions: in vivo
Method in brief: (§2)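 Wild-type CD1 or CB1 KO (CD1 background) adult male mice. Unilateral intraplantar CFA:saline 1:1 (20 μL) into right hind paw, 48 h before ip dosing (5 mL/kg); vehicle controls. Threshold of the uninjected contralateral paw measured by electronic von Frey (90 g probe), duplicate readings averaged, at 10, 30, 60, 120 min post-dose. Two-way mixed ANOVA.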

[12] = tested on: Mus musculus; assay: Effect on mechanical paw withdrawal threshold of contralateral paw in CD1 mouse model of CFA-induced inflammatory pain at 5 mg/kg, ip measured at 10 to 120 mins post injection; format: ADME, organism-based; conditions: in vivo; method in brief: as §2

T1 sequence (P20272 whole entry): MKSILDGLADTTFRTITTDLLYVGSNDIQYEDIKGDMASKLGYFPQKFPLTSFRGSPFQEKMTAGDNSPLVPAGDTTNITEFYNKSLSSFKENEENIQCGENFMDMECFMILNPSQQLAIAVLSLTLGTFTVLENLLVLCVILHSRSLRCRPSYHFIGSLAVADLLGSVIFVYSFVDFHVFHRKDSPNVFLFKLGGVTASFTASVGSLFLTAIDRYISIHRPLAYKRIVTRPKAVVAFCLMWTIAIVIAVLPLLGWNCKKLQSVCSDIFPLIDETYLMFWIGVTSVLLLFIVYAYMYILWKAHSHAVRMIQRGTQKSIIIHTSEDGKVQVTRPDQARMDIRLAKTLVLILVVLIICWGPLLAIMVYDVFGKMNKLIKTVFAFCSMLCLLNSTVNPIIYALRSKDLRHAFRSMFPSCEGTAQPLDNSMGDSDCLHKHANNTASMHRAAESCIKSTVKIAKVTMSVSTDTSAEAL
Chain of Cannabinoid receptor 1 (Rattus norvegicus) (P20272 whole entry): as above
Chain of Cannabinoid receptor 2 (P47936 whole entry): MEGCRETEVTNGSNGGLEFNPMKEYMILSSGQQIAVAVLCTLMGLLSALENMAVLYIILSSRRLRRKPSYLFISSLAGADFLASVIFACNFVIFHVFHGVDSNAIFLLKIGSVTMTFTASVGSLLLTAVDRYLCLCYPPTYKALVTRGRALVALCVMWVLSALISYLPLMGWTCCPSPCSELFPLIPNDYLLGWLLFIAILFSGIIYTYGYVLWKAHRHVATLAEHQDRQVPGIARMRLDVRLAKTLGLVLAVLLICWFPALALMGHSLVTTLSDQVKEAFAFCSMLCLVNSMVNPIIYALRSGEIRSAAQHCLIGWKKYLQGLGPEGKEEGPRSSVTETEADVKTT

CCCCC/C=C\[C@H](C)/C=C\C/C=C\C/C=C\CCCC(=O)N[C@H](C)CO
Ki [1]: 7.8 nM | Ki [2]: 8.9 nM | Ki [3]: 653 nM | EC50 [4]: 0.6 nM | Emax [5]: 76% | half-life [6]: 30 min | Stability [7]: Stable | Activity [8]: Active | Activity [9]: inactive | Activity [10]: inactive | Activity [11]: Non-Toxic | Activity [12]: Non-Toxic

From ChEMBL document CHEMBL4196195, “( R)- N-(1-Methyl-2-hydroxyethyl)-13-( S)-methyl-arachidonamide (AMG315): A Novel Chiral Potent Endocannabinoid Ligand with Stability to Metabolizing Enzymes” (J Med Chem, 2018)
